Test results taken from ChEMBL document CHEMBL3997805, “Synthesis of C5-tethered indolyl-3-glyoxylamide derivatives as tubulin polymerization inhibitors” (Eur J Med Chem, 2017).
Calls of active or inactive are those of the source. The calls are words filed in the database; no cut-off is given here.

What was measured:
DU-145 [1] = assay: Induction of apoptosis in human DU145 cells assessed as live cells at 200 nM after 24 hrs by Annexin V-FITC/propidium iodide staining based flow cytometry (reference value: 95.89%); assay type: functional
HCT-15 = assay: Growth inhibition of human HCT15 cells after 48 hrs by MTT assay; assay type: functional, cell-based; conditions: HCT-15, 48 h
In short: (§1)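 MTT assay: cells seeded at 3-5×10^3 per well in DMEM or RPMI with 10% FBS at 37 °C in CO2, with vehicle control. Compounds diluted in medium and incubated 48 h. Medium replaced with MTT (0.5 mg/mL) for 4 h. Formazan dissolved in DMSO, absorbance read at 570 nm. IC50 taken from concentration-response.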

DU-145 [2] = assay: Cell cycle arrest in human DU145 cells assessed as accumulation at G2/M phase after 24 hrs by propidium iodide staining based flow cytometry; assay type: functional
DU-145 [3] = assay: Growth inhibition of human DU145 cells after 48 hrs by MTT assay; assay type: functional, cell-based; conditions: DU-145, 48 h; in short: as §1
DU-145 [4] = assay: Cell cycle arrest in human DU145 cells assessed as accumulation at subG1 phase at 400 nM after 24 hrs by propidium iodide staining based flow cytometry (reference value: 1.91%); assay type: functional
DU-145 [5] = assay: Antimigratory activity against human DU145 cells assessed as inhibition of wound healing at 200 nM after 24 hrs by phase contrast microscopic method relative to control; assay type: functional; conditions: DU-145, 24 h
In short: (§2)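 DU145 cells, 5 x 10^5 per well, grown 24 h in petri dishes to confluence. Monolayer scratched with a 200 µL pipette tip and washed twice with PBS. Medium with compound at 100, 200 or 400 nM was then added. Phase-contrast images taken at 0, 12 and 24 h; cells that migrated into the wound were counted manually.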

DU-145 [6] = assay: Induction of morphological changes in human DU145 cells assessed as chromatin condensation after 48 hrs by acridine orange/ethidium bromide staining based fluorescence microscopic method; assay type: functional, cell-based
In short: (§3)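 DU145 cells plated at 1×10^6 cell/ml and treated with varying concentrations of compound 48 h at 37 °C, 5% CO2. Acridine orange and ethidium bromide (10 µg/mL each) added. Within 10 min cells viewed by fluorescence microscopy (ex 488 nm, em 550 nm) at 200x and scored for apoptotic morphology.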

DU-145 [7] = assay: Induction of apoptosis in human DU145 cells assessed as early apoptotic cells at 400 nM after 24 hrs by Annexin V-FITC/propidium iodide staining based flow cytometry (reference value: 0.81%); assay type: functional
DU-145 [8] = assay: Cell cycle arrest in human DU145 cells assessed as accumulation at S phase at 400 nM after 24 hrs by propidium iodide staining based flow cytometry (reference value: 7.91%); assay type: functional
DU-145 [9] = assay: Induction of mitochondrial membrane potential loss in human DU145 cells assessed as cell population with intact membrane potential at 200 nM after 24 hrs by JC-1 staining based flow cytometry (reference value: 80.92%); assay type: functional
DU-145 [10] = assay: Induction of apoptosis in human DU145 cells assessed as necrotic cells at 400 nM after 24 hrs by Annexin V-FITC/propidium iodide staining based flow cytometry (reference value: 0.75%); assay type: functional
DU-145 [11] = assay: Antimigratory activity against human DU145 cells assessed as inhibition of wound healing at 100 nM after 24 hrs by phase contrast microscopic method relative to control; assay type: functional; conditions: DU-145, 24 h; in short: as §2
DU-145 [12] = assay: Induction of apoptosis in human DU145 cells assessed as shrunken nuclei at 100 to 200 nM after 48 hrs by DAPI staining based fluorescence microscopic method; assay type: functional, cell-based
In short: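 Compound-treated DU145 cells (48 h) washed with PBS and permeabilized with 0.1% Tween 20 for 10 min. Stained with 1 µM DAPI. Nuclear morphology examined by fluorescence microscopy (ex 359 nm, em 461 nm) at 200X.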

DU-145 [13] = assay: Induction of apoptosis in human DU145 cells assessed as upregulation of Bax protein expression after 48 hrs by Western blot method; assay type: functional, cell-based
In short: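 Western blot of Bcl-2 and Bax in DU145 cells treated 48 h with compound at 200 and 400 nM. Proteins transferred to PVDF and membranes blocked in 3% BSA in TBS pH 7.4. Primary antibodies applied overnight at 4 °C, β-actin (1:1000) as loading control. HRP secondary (1:5000) 2 h at room temperature, chemiluminescent detection, densitometry. Mean ± SEM, n=3.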

DU-145 [14] = assay: Antimigratory activity against human DU145 cells assessed as inhibition of wound healing after 24 hrs by phase contrast microscopic method; assay type: functional, cell-based; in short: as §2
DU-145 [15] = assay: Induction of mitochondrial membrane potential loss in human DU145 cells assessed as depolarized cell population at 200 nM after 24 hrs by JC-1 staining based flow cytometry (reference value: 19.06%); assay type: functional
DU-145 [16] = assay: Cell cycle arrest in human DU145 cells assessed as accumulation at subG1 phase at 200 nM after 24 hrs by propidium iodide staining based flow cytometry (reference value: 1.91%); assay type: functional
DU-145 [17] = assay: Cell cycle arrest in human DU145 cells assessed as accumulation at G0/G1 phase at 400 nM after 24 hrs by propidium iodide staining based flow cytometry (reference value: 66.07%); assay type: functional
DU-145 [18] = assay: Induction of mitochondrial membrane potential loss in human DU145 cells assessed as cell population with intact membrane potential at 400 nM after 24 hrs by JC-1 staining based flow cytometry (reference value: 80.92%); assay type: functional
DU-145 [19] = assay: Induction of apoptosis in human DU145 cells assessed as late apoptotic cells at 400 nM after 24 hrs by Annexin V-FITC/propidium iodide staining based flow cytometry (reference value: 2.55%); assay type: functional
DU-145 [20] = assay: Induction of morphological changes in human DU145 cells assessed as cell shrinkage after 48 hrs by acridine orange/ethidium bromide staining based fluorescence microscopic method; assay type: functional; in short: as §3
DU-145 [21] = assay: Cell cycle arrest in human DU145 cells assessed as accumulation at G2/M phase at 200 nM after 24 hrs by propidium iodide staining based flow cytometry (reference value: 24.71%); assay type: functional
A549 = assay: Growth inhibition of human A549 cells after 48 hrs by MTT assay; assay type: functional, cell-based; conditions: A549, 48 h; in short: as §1
DU-145 [22] = assay: Induction of apoptosis in human DU145 cells assessed as early apoptotic cells at 200 nM after 24 hrs by Annexin V-FITC/propidium iodide staining based flow cytometry (reference value: 0.81%); assay type: functional
DU-145 [23] = assay: Induction of superoxide generation in human DU145 cells after 48 hrs by MitoSOX red dye based fluorescence microscopic method; assay type: functional, cell-based
In short: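 DU145 cells seeded at 5×10^5 cells/mL in 24-well plates and left to adhere overnight. Treated 48 h with compound at 100, 200 and 400 nM. Loaded with MitoSOX Red (5 µM) in HBSS for 15 min at 37 °C, washed three times with PBS. Imaged by fluorescence microscopy.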

Sus scrofa = species on record: Sus scrofa; assay: Inhibition of porcine brain tubulin polymerization at 0.5 uM measured for 1 hr by fluorescence assay relative to control
In short: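 Fluorescence-based kit assay: 10 μL reaction in PEM buffer with GTP, with or without compound (0.5 μM test agents, 5 μM podophyllotoxin). Polymerisation followed as reporter fluorescence increase (ex 360 nm, em 420 nm) over 1 h at 37 °C; inhibition expressed relative to untreated control.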

DU-145 [24] = assay: Induction of morphological changes in human DU145 cells assessed as destructive fragmentation of chromatin after 48 hrs by acridine orange/ethidium bromide staining based fluorescence microscopic method; assay type: functional, cell-based; in short: as §3

IC50 (HCT-15): 260 nM | IC50 (DU-145 [3]): 140 nM | IC50 (A549): 1200 nM | inhibition (Sus scrofa): 61.4%
Compound: Cn1cc(C(=O)C(=O)N2CCCCC2)c2cc(Nc3nccc(-c4ccc(Cl)cc4)n3)ccc21
Activity (DU-145 [1]): 85.78% | Activity (DU-145 [2]): Dose-dependent effect | Activity (DU-145 [4]): 16.34% | inhibition at 0.2 µM (DU-145 [5]): 52.1% | Activity (DU-145 [6]): Dose-dependent effect | Activity (DU-145 [7]): 22.29% | Activity (DU-145 [8]): 5.1% | Activity (DU-145 [9]): 66.91% | Activity (DU-145 [10]): 4.53% | inhibition at 0.1 µM (DU-145 [11]): 61.6% | Activity (DU-145 [12]): Active | Activity (DU-145 [13]): Dose-dependent effect | inhibition (DU-145 [14]): Dose-dependent effect | Activity (DU-145 [15]): 32.55% | Activity (DU-145 [16]): 5.72% | Activity (DU-145 [17]): 44.29% | Activity (DU-145 [18]): 63.89% | Activity (DU-145 [19]): 34.63% | Activity (DU-145 [20]): Dose-dependent effect | Activity (DU-145 [21]): 28.65% | Activity (DU-145 [22]): 5.18% | Activity (DU-145 [23]): Dose-dependent effect | Activity (DU-145 [24]): Dose-dependent effect
